Usually inhibition stands for the share of the control response that was lost under treatment. In general, IC50 refers to the concentration that gives 50% inhibition. Read a low IC50 as greater potency in that assay. Usually MIC stands for the lowest concentration found to suppress growth. A low value points to greater potency.

This is an account of results in ChEMBL document CHEMBL1275335, “Design and synthesis of 2-arylbenzimidazoles and evaluation of their inhibitory effect against Chlamydia pneumoniae” (J Med Chem, 2010).

In brackets after ≈: the same amount, converted by molar mass. Activity calls are given as the source filed them. No cut-off for these calls is given here.

Data set [1] can be described thus: Cytotoxicity against human HL cells assessed as cell viability at 10 uM after 72 hrs by celltiter-glo analysis. Particulars: read-out: Activity. The data set is classed as cell-based. An outline of the steps: (§1)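 After 72 h, viability was measured as intracellular ATP by CellTiter-Glo luminescence after partial medium replacement. Results are expressed as a percentage of cells given DMSO-adjusted medium.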

Data set [2] concerns Chlamydia pneumoniae. As to the kind of experiment: Antibacterial activity against Chlamydia pneumoniae CWL029 infected in human HL cells assessed as inhibition of bacterial growth at 10 uM after 72 hrs by TR-FIA method. It counts as functional. Put shortly: (§2)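 HL cells were seeded at 6×10^4/well in RPMI 1640 with 7.5% FBS, 2 mM glutamine and gentamicin, then infected 24 h later with CWL-029 at MOI 0.2 plus 0.5 μg/mL cycloheximide and centrifuged 1 h. Compounds were added in six replicates for 72 h at 37 C. After methanol fixation, wells were labelled with europium-conjugated chlamydial antibody (100 ng/mL, 30 min, 37 C) and read by time-resolved fluorescence; rifampicin 0.012 μM served as control.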

Another data set has as its system HL. In words: Cytotoxicity against human HL cells at 2.5 uM after 72 hrs by celltiter-glo analysis. The data set is classed as cell-based. An outline of the steps: as §1
Another data set relates to Escherichia coli. As to the kind of experiment: Antibacterial activity against Escherichia coli ATCC 25922 assessed as inhibition of bacterial growth at 50 uM after 18 hrs by photometric method. It counts as functional, organism-based. An outline of the steps: (§3)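 Bacteria were dispensed with 0.01% resazurin and compound, reaching a final 50 μM; ampicillin 25 μM was the control. After 18 h at 37 C, resazurin was read photometrically at 600 nm.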

The next data set has as its system Staphylococcus aureus. In words: Antibacterial activity against Staphylococcus aureus ATCC 25923 assessed as inhibition of bacterial growth at 50 uM after 18 hrs by photometric method. The data set is classed as functional. An outline of the steps: as §3
Data set [3] has as its system Chlamydia pneumoniae. In words: Antibacterial activity against Chlamydia pneumoniae CV6 infected in human Hep2 cells assessed as minimal chlamydiocidal activity after 72 hrs by fluorescence assay. As to conditions: CV6, 72 h. It counts as functional, HEp-2. An outline of the steps:
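CV-6 was grown in HEp-2 cells under 2-fold compound dilutions (MEM, cycloheximide 1 μg/mL, 72 h, 35 C). Drug medium was then removed, wells washed with PBS pH 7.4 and fed drug-free medium. Monolayers were disrupted, passed onto fresh monolayers, incubated and stained with fluorescein anti-LPS mAb. MCC is the lowest concentration giving no IFU in the antibiotic-free passage; run in duplicate.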

Data set [4] deals with Chlamydia pneumoniae. As to the kind of experiment: Antibacterial activity against Chlamydia pneumoniae CWL029 infected in human HL cells after 72 hrs by TR-FIA method. The data set is classed as functional, cell-based. Particulars: in the assay text read “immunofluorescence method” for “TR-FIA method”. An outline of the steps: as §2
For data set [5], the system named is Chlamydia pneumoniae. In words: Chlamydiostatic activity against Chlamydia pneumoniae CV6 infected in human Hep2 cells after 72 hrs by fluorescence assay. It counts as functional, HEp-2. As to conditions: CV6, 72 h. An outline of the steps: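 Confluent HEp-2 monolayers on coverslips were centrifuged with C. pneumoniae CV-6 (10^3 IFU/mL; 1700g, 45 min, 35 C). Medium was replaced with MEM containing cycloheximide 1 μg/mL and serial 2-fold compound dilutions. After 72 h at 35 C, 5% CO2, inclusions were stained with fluorescein-conjugated anti-Chlamydia LPS mAb. MIC is the lowest concentration with no IFU; titrations were run in duplicate.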

In the case of `O=C(Nc1cccc(-c2nc3ccccc3[nH]2)c1)c1cccc(C(F)(F)F)c1`, in data set [1], the viability at 72 h, 10 µM is 69%. The inhibition at 10 µM with Chlamydia pneumoniae [2] stood at 99%. In addition, the Activity entry in the data set with HL is “Non-toxic”. Also, in the data set on Escherichia coli, the “growth inhibition (GI)” value is “inactive”. For the same compound, the inhibition of growth at 50 µM with Staphylococcus aureus (ATCC 25923, 18 h, read-out: GI) came out at 85%. Further, the MCC in the data set with Chlamydia pneumoniae [3] was determined as 50.4 µM. The compound further had an IC50 with Chlamydia pneumoniae [4] of 3000 nM. Besides, the MIC against Chlamydia pneumoniae [5] came to 3.2 µM (≈ 1.22 µg/mL).

As to `Cc1cccc(C(=O)Nc2cccc(-c3nc4ccccc4[nH]3)c2)c1`, the viability at 72 h, 10 µM in data set [1] was 99%. For the same compound, the inhibition at 10 µM with Chlamydia pneumoniae [2] came out at 98%. Also, in the data set with HL, the Activity result is recorded as “Non-toxic”. For the same compound, the “growth inhibition (GI)” value with Escherichia coli and with Staphylococcus aureus was “inactive” throughout. For the same compound, the MCC in the data set on Chlamydia pneumoniae [3] was found to be 3.2 µM. Moreover, in the data set with Chlamydia pneumoniae [4], the concentration for half-maximal inhibition (IC50) came to 2000 nM. The same compound registered a minimal inhibitory concentration (MIC) against Chlamydia pneumoniae [5] of 3.2 µM (≈ 1.05 µg/mL).

With `Cc1ccc2[nH]c(-c3cccc(NC(=O)c4cccs4)c3)nc2c1`, the viability at 72 h, 10 µM in data set [1] worked out at 95%. Moreover, in the data set with Chlamydia pneumoniae [2], the inhibition at 10 µM turned out to be 99%. The Activity entry with HL is given as “Non-toxic”. The “growth inhibition (GI)” value in the data set on Escherichia coli and in the data set on Staphylococcus aureus was “inactive” in each case. For the same compound, the MCC in the data set on Chlamydia pneumoniae [3] was 12.6 µM. The compound also came in with an MIC in the data set on Chlamydia pneumoniae [5] of 12.6 µM (≈ 4.2 µg/mL).
